# Assay results taken from ChEMBL document CHEMBL4411328, “Synthesis and Structural/Functional Characterization of Selective M14 Metallocarboxypeptidase Inhibitors Based on Phosphinic Pseudopeptide Scaffold: Implications on the Design of Specific Optical Probes” (J Med Chem, 2019).
# Active and inactive are the calls of the source. No cut-off for these calls is given here.
# What was measured:
# Carboxypeptidase A4 = target: T1, Carboxypeptidase A4 (Homo sapiens, UniProt Q9UI42); test: Inhibition of human CPA4 using AAFP as substrate preincubated for 45 mins to 2 hrs measured at 30 sec intervals for 15 mins by UV/vis-spectrophotometry
# T1 sequence (Q9UI42 whole entry): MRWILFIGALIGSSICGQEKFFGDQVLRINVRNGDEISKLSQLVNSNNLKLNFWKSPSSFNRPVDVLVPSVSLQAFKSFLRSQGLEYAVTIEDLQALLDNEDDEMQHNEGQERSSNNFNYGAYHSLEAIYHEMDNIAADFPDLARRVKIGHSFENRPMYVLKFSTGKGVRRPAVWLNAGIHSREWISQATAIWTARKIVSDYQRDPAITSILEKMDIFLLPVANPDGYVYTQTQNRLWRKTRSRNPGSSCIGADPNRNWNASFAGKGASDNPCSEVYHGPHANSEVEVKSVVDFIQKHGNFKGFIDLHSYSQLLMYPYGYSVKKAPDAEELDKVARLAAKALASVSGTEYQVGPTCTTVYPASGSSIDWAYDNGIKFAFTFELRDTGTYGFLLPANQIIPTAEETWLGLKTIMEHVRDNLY
# Procedure, shortened: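 Enzyme was hCPA4 at 4.3x10-8 M, with 1.0x10-4 M AAFP and detection at 355 nm. Inhibitor and enzyme were preincubated 45 min at 37 °C, then initial velocities were taken over 15 min (30 sec reads), in triplicate. Kiapp was obtained from the tight-binding fit.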
# Carboxypeptidase A2 = target: T2, Carboxypeptidase A2 (Homo sapiens, UniProt P48052); test: Inhibition of human CPA2 using AAFP as substrate preincubated for 45 mins to 2 hrs measured at 30 sec intervals for 15 mins by UV/vis-spectrophotometry
# T2 sequence (P48052 whole entry): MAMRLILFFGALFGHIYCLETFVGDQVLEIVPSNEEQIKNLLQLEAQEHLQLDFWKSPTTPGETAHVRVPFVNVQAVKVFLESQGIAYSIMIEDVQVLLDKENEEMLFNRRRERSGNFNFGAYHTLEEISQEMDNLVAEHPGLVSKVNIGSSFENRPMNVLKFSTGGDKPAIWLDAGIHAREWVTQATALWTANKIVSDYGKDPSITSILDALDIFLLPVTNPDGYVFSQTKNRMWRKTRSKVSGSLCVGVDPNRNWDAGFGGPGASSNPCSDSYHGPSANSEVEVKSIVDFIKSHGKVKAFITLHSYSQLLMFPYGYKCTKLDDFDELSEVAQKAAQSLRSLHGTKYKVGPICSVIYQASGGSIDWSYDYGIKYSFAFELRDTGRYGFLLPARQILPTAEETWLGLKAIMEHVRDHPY
# Procedure, shortened: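 hCPA2 was used at 3.0x10-8 M with AAFP substrate at 1.0x10-4 M, read at 355 nm, in 20 mM Tris-HCl pH 7.5, 500 mM NaCl, 1% DMSO, 0.05% Brij-35. After a 45 min preincubation at 37 °C, initial rates were followed at 30 sec intervals for 15 min, in triplicate. Kiapp was fitted by the tight-binding equation.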
# [1] = target: T3, Carboxypeptidase D (Homo sapiens) (UniProt O75976); test: Inhibition of human CPD at 1 nM to 1 mM using AAFA as substrate preincubated for 45 mins to 2 hrs measured at 30 sec intervals for 15 mins by UV/vis-spectrophotometry
# T3 sequence (whole entry): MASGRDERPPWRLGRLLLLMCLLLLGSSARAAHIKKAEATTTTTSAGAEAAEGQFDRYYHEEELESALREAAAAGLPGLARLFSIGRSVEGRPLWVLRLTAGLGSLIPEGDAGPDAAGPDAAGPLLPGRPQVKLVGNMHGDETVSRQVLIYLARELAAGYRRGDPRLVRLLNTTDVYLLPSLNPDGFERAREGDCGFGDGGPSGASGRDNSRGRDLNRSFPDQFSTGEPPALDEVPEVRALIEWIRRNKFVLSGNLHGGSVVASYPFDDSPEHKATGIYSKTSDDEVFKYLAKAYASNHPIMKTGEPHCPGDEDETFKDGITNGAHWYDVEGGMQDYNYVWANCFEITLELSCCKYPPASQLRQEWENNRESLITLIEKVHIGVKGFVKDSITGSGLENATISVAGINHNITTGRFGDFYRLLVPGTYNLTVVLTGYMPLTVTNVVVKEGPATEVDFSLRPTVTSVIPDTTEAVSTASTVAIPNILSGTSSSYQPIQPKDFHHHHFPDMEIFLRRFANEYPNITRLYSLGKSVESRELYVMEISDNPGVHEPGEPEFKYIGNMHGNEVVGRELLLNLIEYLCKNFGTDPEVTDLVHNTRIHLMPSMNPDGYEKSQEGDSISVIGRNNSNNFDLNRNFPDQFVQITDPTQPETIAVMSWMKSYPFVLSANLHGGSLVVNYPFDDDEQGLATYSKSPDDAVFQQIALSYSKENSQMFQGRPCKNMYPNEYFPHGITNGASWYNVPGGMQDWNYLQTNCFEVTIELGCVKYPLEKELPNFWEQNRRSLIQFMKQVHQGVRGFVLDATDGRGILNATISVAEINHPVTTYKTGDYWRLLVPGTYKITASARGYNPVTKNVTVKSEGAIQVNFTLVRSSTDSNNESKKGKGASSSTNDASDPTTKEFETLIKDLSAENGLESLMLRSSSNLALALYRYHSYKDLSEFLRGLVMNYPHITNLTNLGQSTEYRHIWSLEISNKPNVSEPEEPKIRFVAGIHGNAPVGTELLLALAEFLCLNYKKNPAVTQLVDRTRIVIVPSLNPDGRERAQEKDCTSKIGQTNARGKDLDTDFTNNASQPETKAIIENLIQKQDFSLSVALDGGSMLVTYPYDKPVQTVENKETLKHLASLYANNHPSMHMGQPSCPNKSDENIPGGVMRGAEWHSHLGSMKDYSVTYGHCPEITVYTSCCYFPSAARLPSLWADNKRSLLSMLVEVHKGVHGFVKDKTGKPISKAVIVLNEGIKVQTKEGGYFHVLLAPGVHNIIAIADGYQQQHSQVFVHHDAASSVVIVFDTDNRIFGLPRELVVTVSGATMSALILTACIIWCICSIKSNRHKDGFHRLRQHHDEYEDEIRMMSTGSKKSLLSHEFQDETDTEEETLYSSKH
# Procedure, shortened: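 hCPD was used at 2.0x10-8 M with AAFA substrate at 1.0x10-4 M, monitored at 355 nm. Buffer was 20 mM Tris-HCl pH 7.5, 100 mM NaCl, 1% DMSO, 0.05% Brij-35. Preincubation was 45 min at 37 °C. Residual activity at a range of inhibitor concentrations was measured from initial rates (30 sec reads, 15 min), in triplicate. Kiapp came from the tight-binding fit.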
Ki (Carboxypeptidase A4) [nM],Ki (Carboxypeptidase A2) [nM],inhibition [1],Structure (SMILES)
7.5,3.2,inactive,CC(=O)N1CCC[C@H]1C(=O)N[C@@H](C)P(=O)(O)C[C@@H](CCc1ccccc1)C(=O)O
60.6,13.8,inactive,CC(=O)N[C@@H](CO)C(=O)N[C@@H](C)P(=O)(O)C[C@@H](CCc1ccccc1)C(=O)O
3.3,0.7,inactive,CC(=O)N[C@@H](CC(C)C)C(=O)N[C@@H](C)P(=O)(O)C[C@@H](CCc1ccccc1)C(=O)O
3.5,5.7,inactive,CC(=O)NCCOCCOCC(=O)N[C@@H](Cc1ccc(O)cc1)C(=O)N[C@@H](C)P(=O)(O)C[C@@H](CCc1ccccc1)C(=O)O
25.4,2.4,inactive,CC(=O)N[C@@H](CCCCN)C(=O)N[C@@H](C)P(=O)(O)C[C@@H](CCc1ccccc1)C(=O)O
5.4,7.8,inactive,C[C@H](NC(=O)[C@H](Cc1ccc(O)cc1)NC(=O)COCCOCCN)P(=O)(O)C[C@@H](CCc1ccccc1)C(=O)O
1.9,0.2,inactive,CC(=O)N[C@@H](CC(C)C)C(=O)N[C@@H](Cc1ccccc1)P(=O)(O)C[C@@H](CCc1ccccc1)C(=O)O
2.6,1.7,inactive,CC(=O)N[C@@H](Cc1ccc(O)cc1)C(=O)N[C@@H](C)P(=O)(O)C[C@@H](CCc1ccccc1)C(=O)O
38.6,4.6,inactive,CC(=O)N[C@@H](CCC(=O)O)C(=O)N[C@@H](C)P(=O)(O)C[C@@H](CCc1ccccc1)C(=O)O

Structure (SMILES),Ki (Carboxypeptidase A4) [nM],Ki (Carboxypeptidase A2) [nM],inhibition [1]
C[C@H](NC(=O)[C@H](Cc1ccc(O)cc1)NC(=O)COCCOCCNC(=O)CCOCCOCCOCCNC(=O)CCc1ccc(C(=C\C=C2\N(CCCCS(=O)(=O)O)c3ccc4c(S(=O)(=O)[O-])cc(S(=O)(=O)O)cc4c3C2(C)C)/C=C/C2=[N+](CCCCS(=O)(=O)O)c3ccc4c(S(=O)(=O)O)cc(S(=O)(=O)O)cc4c3C2(C)C)cc1)P(=O)(O)C[C@@H](CCc1ccccc1)C(=O)O,5.7,5.3,inactive
